Results as given in article PMC11913021 (Journal of Medicinal Chemistry, 2024).

Columns and labels:
[1] = Body weight of normal C57BL/6 mice without cancer cells; type: in vivo, mouse; details: oral, C57BL/6 without cancer cells, vs untreated
[2] = biological target: T1, F614A mutant PLD1 (Homo sapiens, UniProt Q13393, F652A); assay: PLD activity assay in F614A mutant PLD1-transfected cells; type: cell-based
T1 sequence (Q13393 1-1036 isoform Q13393-2 F614A): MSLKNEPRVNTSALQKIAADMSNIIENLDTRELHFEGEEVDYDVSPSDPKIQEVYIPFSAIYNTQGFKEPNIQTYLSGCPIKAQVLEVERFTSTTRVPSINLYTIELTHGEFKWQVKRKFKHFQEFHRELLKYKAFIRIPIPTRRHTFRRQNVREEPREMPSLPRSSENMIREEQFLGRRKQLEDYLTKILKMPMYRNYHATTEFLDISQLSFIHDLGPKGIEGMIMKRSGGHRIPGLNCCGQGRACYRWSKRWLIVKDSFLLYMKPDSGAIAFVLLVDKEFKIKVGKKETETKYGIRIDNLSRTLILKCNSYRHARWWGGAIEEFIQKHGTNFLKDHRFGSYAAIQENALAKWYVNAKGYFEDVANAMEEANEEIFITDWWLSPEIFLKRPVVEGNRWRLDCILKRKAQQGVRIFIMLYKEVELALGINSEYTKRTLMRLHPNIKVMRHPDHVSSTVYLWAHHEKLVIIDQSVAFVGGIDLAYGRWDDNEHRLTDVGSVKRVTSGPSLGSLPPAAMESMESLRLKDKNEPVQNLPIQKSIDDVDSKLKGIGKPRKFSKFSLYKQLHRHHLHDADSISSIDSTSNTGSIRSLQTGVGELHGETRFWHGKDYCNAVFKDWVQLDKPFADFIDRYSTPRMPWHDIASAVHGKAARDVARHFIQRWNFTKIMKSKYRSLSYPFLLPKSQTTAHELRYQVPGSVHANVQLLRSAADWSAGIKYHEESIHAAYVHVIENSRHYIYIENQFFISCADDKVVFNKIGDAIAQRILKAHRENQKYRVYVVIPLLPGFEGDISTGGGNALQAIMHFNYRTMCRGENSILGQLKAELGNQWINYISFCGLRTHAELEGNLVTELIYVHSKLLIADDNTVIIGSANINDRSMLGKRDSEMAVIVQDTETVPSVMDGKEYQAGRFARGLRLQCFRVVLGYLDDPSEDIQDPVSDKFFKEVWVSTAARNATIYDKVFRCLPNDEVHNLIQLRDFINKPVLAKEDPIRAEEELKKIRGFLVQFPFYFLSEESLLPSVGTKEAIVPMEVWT

[3] = biological target: T2, PLD1 (Homo sapiens, UniProt Q13393); assay: PLD activity in PLD1-overexpressing A549 cells; type: cell-based
T2 sequence (Q13393 1-1074): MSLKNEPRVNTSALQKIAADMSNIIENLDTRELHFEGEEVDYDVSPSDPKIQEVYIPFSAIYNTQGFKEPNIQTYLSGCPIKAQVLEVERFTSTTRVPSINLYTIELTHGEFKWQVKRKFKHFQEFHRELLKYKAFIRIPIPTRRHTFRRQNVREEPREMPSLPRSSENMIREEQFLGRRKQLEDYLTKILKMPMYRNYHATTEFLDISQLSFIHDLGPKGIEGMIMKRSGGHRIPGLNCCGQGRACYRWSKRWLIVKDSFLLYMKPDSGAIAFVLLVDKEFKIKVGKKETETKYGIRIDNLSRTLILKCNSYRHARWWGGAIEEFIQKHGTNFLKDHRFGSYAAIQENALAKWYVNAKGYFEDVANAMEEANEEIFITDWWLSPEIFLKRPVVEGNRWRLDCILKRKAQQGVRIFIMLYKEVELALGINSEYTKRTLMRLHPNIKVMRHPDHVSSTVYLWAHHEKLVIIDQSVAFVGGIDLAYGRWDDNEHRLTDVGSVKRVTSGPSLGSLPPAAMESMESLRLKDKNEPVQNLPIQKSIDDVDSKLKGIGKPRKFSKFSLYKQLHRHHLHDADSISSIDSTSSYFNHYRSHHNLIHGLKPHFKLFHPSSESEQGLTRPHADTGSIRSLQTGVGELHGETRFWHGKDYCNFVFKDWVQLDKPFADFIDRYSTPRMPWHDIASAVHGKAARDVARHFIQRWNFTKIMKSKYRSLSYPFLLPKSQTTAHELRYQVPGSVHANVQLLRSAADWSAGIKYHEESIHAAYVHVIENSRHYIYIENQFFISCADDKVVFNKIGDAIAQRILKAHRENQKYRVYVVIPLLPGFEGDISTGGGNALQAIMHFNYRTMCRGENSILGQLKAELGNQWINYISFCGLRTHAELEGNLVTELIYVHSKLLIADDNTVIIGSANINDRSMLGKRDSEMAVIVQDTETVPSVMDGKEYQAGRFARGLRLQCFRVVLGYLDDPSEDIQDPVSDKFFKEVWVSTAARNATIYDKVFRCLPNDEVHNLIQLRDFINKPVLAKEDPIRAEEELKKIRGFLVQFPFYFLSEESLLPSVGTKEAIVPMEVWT

[4] = test system: A549 cells; assay: Colony-forming assay; type: cell-based
In short: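 Cells seeded at 500–1,000 per well; test compound added 48 h after seeding, with 48 h exposure. Medium was changed every 3 days and cultures kept 10 days. Colonies were fixed in 4% PFA for 20 min, stained with crystal violet for 30 min, and counted by image analysis.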

With “N-(3,5-Bis(trifluoromethyl)phenyl)-3-(1H-indol-3-yl)propanamide [3r]” as the substance, how does the “weight of the normal mice” value [1] read?
The value was “no effect”.

And the PLD activity [2]?
Its PLD activity is “did not significantly inhibit”.

What about the PLD1 activity [3] of the same substance?
The PLD1 activity was “selectively suppressed”.

And the colony formation [4]?
Its colony formation is “significantly inhibited”.
